Data taken from ChEMBL document CHEMBL5370602, “Structure-Based Design of a Lead Compound Derived from Natural Schweinfurthins with Antitumor Properties That Target Oxysterol-Binding Protein” (J Med Chem, 2023).

Experiments:
[1] = Toxicity in immunodeficient nude mouse model xenografted with high alert medicated patient derived human GBM1 cells assessed as body weight change at 42 mg/kg,po QD for 5 days; assay type: organism-based; conditions: in vivo, 120 h, time 5 day
How it was run: (§1)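 Female athymic nude mice bearing subcutaneous GBM1-HAM PDX fragments (20 mm³); treatment began day 11 post-implant at tumour volumes 75-196 mm³, 10 per group. Compound i.p. daily in cyclodextrin vehicle (17 days alone, 27 days in combination); temozolomide 42 mg/kg p.o. daily for 5 days in PBS/glucose/Tween 80. Calliper volumes three times weekly; body weight and clinical signs monitored.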

[2] = Toxicity in immunodeficient nude mouse model xenografted with high alert medicated patient derived human GBM1 cells assessed as clinical symptoms at 42 mg/kg,po QD for 5 days; assay type: organism-based; conditions: in vivo, 120 h, time 5 day; how it was run: as §1
[3] = Antitumor activity in high alert medicated patient derived human GBM1 cells xenografted in immunodeficient nude mouse model assessed as T/C ratio at 42 mg/kg,po QD for 5 days and measured from 9 to 11 days; conditions: time 5 day
[4] = Antitumor activity in high alert medicated patient derived human GBM1 cells xenografted in immunodeficient nude mouse model assessed as tumor growth inhibition at 42 mg/kg,po QD for 5 days and measured from 9 to 11 days; conditions: GBM1, 120 h
[5] = Antitumor activity in high alert medicated patient derived human GBM1 cells xenografted in immunodeficient nude mouse model assessed as change in tumor volume at 42 mg/kg,po QD for 5 days and measured after 11 days relative to control; conditions: time 5 day

Cn1nnc2c(C(N)=O)ncn2c1=O [TEMOZOLOMIDE]
Activity [1]: Non-Toxic | Activity [2]: Non-Toxic | T/C [3]: 62.43% | TGDI at 42 mg/kg [4]: 1.34% | Activity [5]: 546.69%
